Tested on: FKBP12-NLuc or FKBP51-NLuc
Format: cell-based, human
Conditions: 1 µM Elacridar, 20 nM tracer 2b or 200 nM tracer 2c
Outline: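 HEK293T cells expressing C-terminal FKBP-NanoLuc fusions were resuspended in Opti-MEM at 4.6×105 (transient) or 1.81×10^6 cells/mL (stable). Tracer was added from an eightfold stock, and test compound in DMSO was 1:2 serially diluted. Plates were incubated 2 h at 37 °C, then 15 min at RT. NanoGlo substrate (1:664) and extracellular NanoLuc inhibitor (1:2000) were added, with donor read at 450 nm and acceptor at 660 nm after 3 min.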

Compound	effect of Elacridar on NanoBRET activity
C=CC[C@@H]1/C=C(\C)C[C@H](C)C[C@H](OC)[C@H]2O[C@@](O)(C(=O)C(=O)N3CCCC[C@H]3C(=O)O[C@H](/C(C)=C/[C@@H]3CC[C@@H](O)[C@H](OC)C3)[C@H](C)[C@@H](O)CC1=O)[C@H](C)C[C@@H]2OC [FK506]	did not affect
COc1ccc(CC[C@@H](OC(=O)[C@@H]2CCCCN2C(=O)[C@H](c2cc(OC)c(OC)c(OC)c2)C2CCCCC2)c2cccc(OCCN3CCOCC3)c2)cc1OC [SAFit2]	did not affect
